Assay outcomes as filed in PubChem.
This is a sample that favours compounds with a hit; in the whole collection about 2.3% have one here.
MT1-MMP act inh: blocks activation of human MT1-MMP; GFP/RFP ratio change, % at 20 µM; HT1080 RFP-PRO-GFP cells, GFP/RFP ratio fluorescence, overnight; percent of plate control window, DMSO zero; AID 651647; 0.061% of 360,000 active;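 active = GFP/RFP ratio change of at least 30% with cell ATP level not reduced by more than half and red fluorescence within 50% of control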
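Read-out: GFP/RFP fluorescence ratio; Test system: RFP-PRO-GFP reporter HT1080 cells; Compound dosing: single-point 20 µM compound, 1% DMSO; Times: overnight compound exposure at 37 °C.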
MPTP block: permeability transition pore inhibition. isolated mouse mitochondria, Ca2+ swelling absorbance, 30 min. inhibition, % at 10 µM. 1.4% of 360,000 active;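 active = inhibition of 50% or more, scaled per plate between neutral and stimulator controls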;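 note: 0% = DMSO wells given calcium and 100% = 1 mM EGTA wells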
ATG4B inh: inhibitors of human ATG4B cysteine protease; Q9Y4P1; ATG4B cleavage of LC3-PLA2, NBD-HPC fluorescence, 1 h; inhibition, % at 8.33 µM; 0.51% of 340,000 active; AID 504462; in the data active = inhibition above about 40%
Target sequence (Q9Y4P1 whole entry, looked up): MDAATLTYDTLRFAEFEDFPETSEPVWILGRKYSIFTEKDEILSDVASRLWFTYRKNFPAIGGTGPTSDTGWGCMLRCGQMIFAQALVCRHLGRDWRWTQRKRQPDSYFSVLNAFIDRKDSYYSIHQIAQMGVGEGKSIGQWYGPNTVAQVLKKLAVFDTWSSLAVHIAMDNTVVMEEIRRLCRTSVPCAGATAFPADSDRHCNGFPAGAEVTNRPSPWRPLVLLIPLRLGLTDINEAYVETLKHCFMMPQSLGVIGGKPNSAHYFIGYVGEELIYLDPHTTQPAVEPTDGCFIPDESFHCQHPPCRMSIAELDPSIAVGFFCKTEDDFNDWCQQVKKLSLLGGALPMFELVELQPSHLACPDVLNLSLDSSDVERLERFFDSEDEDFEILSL
SKN-1 inh: blocks SKN-1 activity in C. elegans. C. elegans VP596 Pgst-4::GFP/RFP ratio, acrylamide-induced, 24 h. AID 624304. 0.49% of 360,000 active. inhibition, % at 21.8 µM;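 active = interference check ratio from 0.5 to 1.5 plus GFP to RFP signal ratio inhibition reaching or exceeding a fixed threshold, cut at about 30% in these data, passing the limit was not always enough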
Rh123 counter: mitochondrial membrane potential, counter-screen; shares compounds with MPTP block; isolated mitochondria, Rhodamine 123 fluorescence; inhibition, % at 10 µM; 78% of 5,000 active; AID 624504; in the data active = inhibition above about 22%;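 note: 0% = DMSO vehicle and 100% = positive control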
MPTP abs DR: MPTP inhibition, dose response swelling confirmation | shares compounds with MPTP block | isolated mitochondria swelling, absorbance | IC50, µM | 58% of 780 active | AID 651561; in the data active = IC50 below about 20 µM
MPTP counter DR: counter-screen for mitochondrial permeability transition pore inhibitors, dose response. shares compounds with MPTP block. isolated mitochondria counterscreen, fluorescence read-out. IC50, µM. 49% of 780 active; in the data active = IC50 below about 80 µM
* hit, by the source's call; ! = a repeat was not active.

`CCC[C@@H](CNC)NC[C@H](Cc1ccccc1)NCCCCc1ccccc1` gave MT1-MMP act inh 5, MPTP block 8, ATG4B inh 5 and SKN-1 inh 16.
O=C(Nc1cccc(Cl)c1)Nc1ccc2c(c1)C(=O)OC2 was read as MT1-MMP act inh 0, MPTP block 80*, ATG4B inh 2, SKN-1 inh 2 and Rh123 counter 85*.
For NS(=O)(=O)c1cccc(NS(=O)(=O)c2ccc(/C=C/C(=O)OCC(=O)c3ccccc3)cc2)c1 the results were MT1-MMP act inh -4, MPTP block 60*, ATG4B inh 12, SKN-1 inh 8 and Rh123 counter 27*.
CCCCCCCCSc1nnc(CSc2nc3nc(C)cc(C)n3n2)o1 was read as MT1-MMP act inh 0, MPTP block 87*, ATG4B inh -4, SKN-1 inh 5, Rh123 counter -2, MPTP abs DR inactive and MPTP counter DR 50*.
`CC(=O)Nc1cccc(NC(=O)Cc2cccs2)c1` gave MT1-MMP act inh -2, MPTP block 1, ATG4B inh 7 and SKN-1 inh 8.
`O=C(Nc1ccc([N+](=O)[O-])cc1)Nc1ccc(OC(F)F)c(Cl)c1` gave MT1-MMP act inh -32, MPTP block 98*, ATG4B inh -13, SKN-1 inh 0 and Rh123 counter 47*.
For Cc1nc2ccccc2nc1SCC(=O)c1ccccc1 the results were MT1-MMP act inh -3, MPTP block 75*, ATG4B inh -11, SKN-1 inh 6 and Rh123 counter 71*.
`Cc1noc(C)c1S(=O)(=O)N(C)C[C@H]1Oc2c(NC(=O)Nc3ccc(C(F)(F)F)cc3)cccc2C(=O)N([C@H](C)CO)C[C@@H]1C` gave MT1-MMP act inh 6, MPTP block -2, ATG4B inh -21 and SKN-1 inh 8.
`Fc1ccccc1NC(=S)Nc1ccc(Br)cc1` gave MT1-MMP act inh 2, MPTP block 97*, ATG4B inh 3, SKN-1 inh -8 and Rh123 counter 95*.
`CC(=O)Nc1cccc(NC(=O)NC2CC(=O)N(c3ccc4c(c3)OCCO4)C2)c1` (stereo unspecified) gave MT1-MMP act inh 1, MPTP block -1 and SKN-1 inh 7.
`Cc1cc(-c2csc(NC(=O)c3ccc(S(=O)(=O)N(C)C)cc3)n2)c(C)n1-c1ccccc1` gave MT1-MMP act inh -7, MPTP block -2, ATG4B inh -5 and SKN-1 inh 8.
Screening Cc1nnc(NC(=O)CSc2n[nH]c(-c3ccccc3C)n2)s1 returned MT1-MMP act inh -2, MPTP block 96*, ATG4B inh -5, SKN-1 inh 2, Rh123 counter -8, MPTP abs DR >100 and MPTP counter DR >80.
Screening Cc1ccccc1OCC(O)CN1CCN(CCN2C(=O)c3cccc4cccc(c34)C2=O)CC1 (stereo unspecified) returned MT1-MMP act inh 7, MPTP block 2, ATG4B inh -27 and SKN-1 inh -10.
`COc1cc(NC(=O)NCCN2CCN(c3ccc(Cl)cc3)CC2)ccc1C` gave MT1-MMP act inh 0, MPTP block 70*, ATG4B inh -3, SKN-1 inh -10, Rh123 counter -6, MPTP abs DR >100 and MPTP counter DR 73*.
`O=C(NNC(=O)c1ccncc1)Nc1ccc(N=Nc2ccccc2)cc1` gave MT1-MMP act inh 13, MPTP block 68*, ATG4B inh -1, SKN-1 inh -5 and Rh123 counter 30*.
Screening CCOc1ccc(CC(=NCCc2ccccc2)C2=C(O)CC(C)(C)CC2=O)cc1OCC returned MT1-MMP act inh -2, MPTP block 2, ATG4B inh 8 and SKN-1 inh 5.
For CCOc1ccc2nc(NC3=NC(C)(C)C=C(C)N3)nc(C)c2c1 the results were MT1-MMP act inh -9, MPTP block 86*, ATG4B inh -2, SKN-1 inh 14 and Rh123 counter 85*.
Screening O=C(Nc1cccc(S(=O)(=O)Nc2ccc(Cl)cc2)c1)c1ccc(Cl)nc1 returned MT1-MMP act inh -6, MPTP block 92*, ATG4B inh -13, SKN-1 inh 7 and Rh123 counter 80*.
Screening CCc1ccc(S(=O)(=O)/N=C2\C=C(Nc3ccc(C(=O)O)cc3)C(=O)c3ccccc32)cc1 returned MT1-MMP act inh 14, MPTP block 5, ATG4B inh 25 and SKN-1 inh 1.
`CC(=O)c1ccc(OCc2cc(C(=O)N3CCC(c4ccncc4)CC3)no2)cc1` gave MT1-MMP act inh -11, MPTP block 96*, ATG4B inh 21, SKN-1 inh 4 and Rh123 counter 87*.
`COc1ccc(-c2cc(C(=O)Nc3cc(OC)cc(C(=O)Nc4cccc(C(F)(F)F)c4)c3)[nH]n2)cc1` gave MT1-MMP act inh -2, MPTP block 55*!, ATG4B inh -6, SKN-1 inh 0 and Rh123 counter 56*.
`CCSc1nsc(NC(=O)Nc2ccccc2Cl)n1` gave MT1-MMP act inh -2, MPTP block 63*, ATG4B inh 2, SKN-1 inh -2 and Rh123 counter 90*.
CC(=O)Nc1cccc(NC(=S)Nc2ccc(F)c(Cl)c2)c1 was read as MT1-MMP act inh -4, MPTP block 95*, ATG4B inh 15, SKN-1 inh 9 and Rh123 counter 87*.
`O=C(O)c1cccc(NC(=S)NC(=O)c2ccncc2)c1` gave MT1-MMP act inh 0, MPTP block -1, ATG4B inh -6 and SKN-1 inh 6.
Screening COc1ccc(-c2nc3cc(NC(=O)Cc4ccc(OC)c(OC)c4)ccc3o2)cc1 returned MT1-MMP act inh 6, MPTP block 96*, ATG4B inh 15, SKN-1 inh -11 and Rh123 counter 90*.
O=C(Cc1nnc(NC(=O)Nc2ccc(F)cc2)s1)NCc1ccccc1 was read as MT1-MMP act inh 6, MPTP block 2, ATG4B inh 0 and SKN-1 inh 12.
`O=C(Nc1ccc2c(c1)OCO2)c1cc(C2CCCN(C(=O)C3CCCCC3)C2)on1` (stereo unspecified) gave MT1-MMP act inh 0, MPTP block -2 and SKN-1 inh 14.
For O=C(O)Cc1ccc(NC(=O)COc2ccc3ccccc3c2)cc1 the results were MT1-MMP act inh 0, MPTP block -1, ATG4B inh 6 and SKN-1 inh 4.
For CCOC(=O)C1=C(Nc2ccccc2)CC(C)(O)C(C(=O)OCC)C1c1ccc(Br)cc1 (stereo unspecified) the results were MT1-MMP act inh 1, MPTP block 59*, ATG4B inh 7, SKN-1 inh 13, Rh123 counter -4, MPTP abs DR >100 and MPTP counter DR >80.
`COC(=O)c1ccc(NC(=S)NC2CC3CCC2C3)cc1` (stereo unspecified) gave MT1-MMP act inh 3, MPTP block 101*, ATG4B inh -9, SKN-1 inh 2 and Rh123 counter 91*.
Screening N/C(COc1ccccc1)=N\NC(=O)c1cccnc1Oc1ccccc1 returned MT1-MMP act inh 0, MPTP block 0, ATG4B inh 2 and SKN-1 inh 15.
